ChEMBL document CHEMBL1156993, “Benzyl prolinate derivatives as novel selective KCC2 blockers” (Bioorg Med Chem Lett, 2010)
In brackets after ≈: the same amount, converted by molar mass. Activity calls are given as the source filed them. The calls are words filed in the database; no cut-off is given here.

How the values were obtained:
[1] = molecular target: T1, Solute carrier family 12 member 5 (Rattus norvegicus, UniProt Q63633); assay: Antagonist activity of rat KCC2 transporter expressed in human SK-Hep cells assessed as inhibition of N-ethylmaleimide-mediated Rb+ influx after 10 mins by atomic absorption spectroscopy; assay type: functional, cell-based
T1 sequence (Q63633 whole entry): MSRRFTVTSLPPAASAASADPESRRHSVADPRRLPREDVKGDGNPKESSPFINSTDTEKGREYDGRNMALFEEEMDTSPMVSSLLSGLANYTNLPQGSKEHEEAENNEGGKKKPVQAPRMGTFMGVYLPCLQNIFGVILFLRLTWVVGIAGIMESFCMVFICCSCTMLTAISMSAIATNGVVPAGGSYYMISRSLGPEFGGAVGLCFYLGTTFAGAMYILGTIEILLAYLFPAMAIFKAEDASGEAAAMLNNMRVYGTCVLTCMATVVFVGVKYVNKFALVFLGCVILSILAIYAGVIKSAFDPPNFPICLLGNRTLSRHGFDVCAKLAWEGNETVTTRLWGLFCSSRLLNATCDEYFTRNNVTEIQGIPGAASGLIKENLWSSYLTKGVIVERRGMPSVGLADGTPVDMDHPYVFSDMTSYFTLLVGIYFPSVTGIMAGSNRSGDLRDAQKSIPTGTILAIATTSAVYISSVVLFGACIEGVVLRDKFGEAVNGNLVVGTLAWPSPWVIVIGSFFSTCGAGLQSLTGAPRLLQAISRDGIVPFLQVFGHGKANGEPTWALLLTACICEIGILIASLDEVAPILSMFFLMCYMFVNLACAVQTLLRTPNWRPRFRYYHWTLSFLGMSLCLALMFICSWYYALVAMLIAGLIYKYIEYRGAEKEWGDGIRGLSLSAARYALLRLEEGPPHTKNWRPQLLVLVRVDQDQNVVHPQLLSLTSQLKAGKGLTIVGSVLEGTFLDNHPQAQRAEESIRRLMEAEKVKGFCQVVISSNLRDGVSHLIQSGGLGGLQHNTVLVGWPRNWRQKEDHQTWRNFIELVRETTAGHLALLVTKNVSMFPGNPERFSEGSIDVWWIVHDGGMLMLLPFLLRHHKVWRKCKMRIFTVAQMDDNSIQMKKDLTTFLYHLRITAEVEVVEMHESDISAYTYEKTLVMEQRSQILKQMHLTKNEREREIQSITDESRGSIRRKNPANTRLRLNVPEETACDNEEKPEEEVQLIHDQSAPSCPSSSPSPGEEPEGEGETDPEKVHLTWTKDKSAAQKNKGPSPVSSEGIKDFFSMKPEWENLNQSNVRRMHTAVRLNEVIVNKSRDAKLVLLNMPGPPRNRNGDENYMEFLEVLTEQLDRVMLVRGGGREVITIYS
Method in brief: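 Rat KCC2 stably expressed in a selected clone. The co-transporter is activated with N-ethylmaleimide in the presence of the test compound, and Rb+ influx is started by adding 5 mM RbCl to the extracellular medium. Influx is stopped after 10 min by repeated washes. Intracellular Rb+ is measured by atomic absorption spectroscopy, and IC50 is reported.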

[2] = Intrinsic clearance in rat microsomes assessed per mg of protein; assay type: ADME, Microsome
[3] = Antagonist activity to dog NKCC1 transporter expressed in MDCK cells assessed as inhibition of Cl- free medium-stimulated Rb+ influx at 100 uM after 45 mins by atomic absorption spectroscopy; assay type: functional, Canis lupus familiaris; conditions: for inhibition at 100 µM: Canis lupus familiaris, MDCK, 0.75 h
Method in brief: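 MDCK cells express endogenous canine NKCC1. NKCC1 is activated by incubating the cells for 2 h in Cl−-free medium. Rb+ influx is then stimulated for 45 min by adding 20 mM RbCl to the extracellular solution. Intracellular Rb+ is quantified by atomic absorption spectroscopy, and results are given as percent inhibition.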

[4] = Intrinsic clearance in rat hepatocytes assessed per 10^6 cells
[5] = Aqueous solubility in PBS buffer at pH 7.4; assay type: physicochemical
[6] = Half life in Wistar rat at 1 mg/kg, iv; assay type: ADME, organism-based; design: dose 1 mg/kg, route intravenous; conditions: in vivo
Method in brief: (§1)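 Male Wistar rats are dosed at 1 mg/kg iv for half-life and clearance, and at 6 mg/kg po for AUC, Cmax and oral bioavailability.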

[7] = Clearance in Wistar rat at 1 mg/kg, iv; assay type: ADME, organism-based; design: dose 1 mg/kg, route intravenous; conditions: in vivo; method in brief: as §1
[8] = AUC in Wistar rat at 6 mg/kg, po; assay type: ADME, organism-based; design: dose 6 mg/kg, route oral; conditions: plasma; method in brief: as §1
[9] = Cmax in Wistar rat at 6 mg/kg, po; assay type: ADME, organism-based; design: dose 6 mg/kg, route oral; conditions: in vivo; method in brief: as §1
[10] = Oral bioavailability in Wistar rat at 6 mg/kg; assay type: ADME, organism-based; conditions: in vivo; method in brief: as §1
[11] = tested on: Mus musculus; assay: Anticonvulsant activity in audiogenic mouse epilepsy model assessed as inhibition of sound-induced wild running phase of seizure up to 75 mg/kg, ip pretreated 5 mins before acoustic stimulation; assay type: functional, organism-based; design: dose 75 mg/kg
Method in brief: (§2)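 Mice are pre-selected as responders in a first acoustic challenge (85 dB, 30 s). Wild running, clonic and tonic phases are scored. The next day, compound is given ip 5 min before the same stimulus. The proportion of mice protected against each of the three phases is calculated per group, with N = 10 per dose.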

[12] = tested on: Mus musculus; assay: Anticonvulsant activity in audiogenic mouse epilepsy model assessed as inhibition of sound-induced clonic phase of seizure up to 75 mg/kg, ip pretreated 5 mins before acoustic stimulation; assay type: functional, organism-based; design: dose 75 mg/kg; method in brief: as §2
[13] = tested on: Mus musculus; assay: Anticonvulsant activity in audiogenic mouse epilepsy model assessed as inhibition of sound-induced tonic convulsion phase of seizure up to 75 mg/kg, ip pretreated 5 mins before acoustic stimulation; assay type: functional, organism-based; design: dose 75 mg/kg; method in brief: as §2

Row | SMILES | IC50 [1] [µM] | also measured
1 | CC(=O)N1CCCC1(Cc1ccccc1)C(=O)OCc1ccccc1 (single isomer, unassigned; (-)) | 50 | CL [2]: 392 µL/min/mg
2 | CC(=O)N1CCCC1(CCc1ccccc1)C(=O)OCc1ccccc1 (stereo unspecified) | 8 | –
3 | CC(=O)N1CCCC1(Cc1ccccc1C#N)C(=O)OCc1ccccc1 (stereo unspecified) | 5 | –
4 | CC(=O)N1CCCC1(Cc1ccc(C)cc1)C(=O)OCc1ccccc1 (stereo unspecified) | 0.79 | –
5 | CC(=O)N1CCCC1(Cc1ccc(F)cc1)C(=O)OCc1ccccc1 (stereo unspecified) | 0.2 | –
6 | COc1ccc(CC2(C(=O)OCc3ccccc3)CCCN2C(C)=O)cc1 (stereo unspecified) | 0.4 | inhibition at 100 µM [3]: 59%; hepatocyte CLint [4]: 23 µL/min/1e6 cells; solubility [5]: 10 µg/mL (≈ 27.2 µM); microsomal CLint [2]: 333 µL/min/mg
7 | CC(=O)N1CCCC1(Cc1ccc(F)c(C(F)(F)F)c1)C(=O)OCc1ccccc1 (stereo unspecified) | 0.06 | inhibition at 100 µM [3]: 24%; hepatocyte CLint [4]: 20 µL/min/1e6 cells; solubility [5]: 0.5 µg/mL (≈ 1.18 µM); microsomal CLint [2]: 356 µL/min/mg
8 | CC(=O)N1CCCC1(Cc1ccccc1)C(=O)OCc1ccc(C)cc1 (stereo unspecified) | 0.79 | –
9 | CC(=O)N1CCCC1(Cc1ccccc1)C(=O)N(C)Cc1ccccc1 (stereo unspecified) | 32 | –
10 | CC(=O)N1CCCC1(Cc1ccsc1)C(=O)OCc1ccccc1 (stereo unspecified) | 0.79 | –
11 | CC(=O)N1CCCC1(Cc1ccc(F)cc1C(F)(F)F)C(=O)OCc1ccccc1 (stereo unspecified) | 4 | –
12 | CCNC(=O)N1CCCC1(Cc1ccccc1)C(=O)OCc1ccccc1 (stereo unspecified) | 2 | –
13 | CS(=O)(=O)N1CCCC1(Cc1ccccc1)C(=O)OCc1ccccc1 (stereo unspecified) | 1.6 | inhibition at 100 µM [3]: < 20%; hepatocyte CLint [4]: 23 µL/min/1e6 cells; solubility [5]: 1 µg/mL (≈ 2.68 µM); microsomal CLint [2]: 400 µL/min/mg
14 | CC(=O)N1CCCC1(Cc1ccccc1)C(=O)OCc1ccc(C(F)(F)F)cc1 (stereo unspecified) | 5 | –
15 | CC(=O)N1CCCC1(Cc1ccccc1)C(=O)OCc1ccccc1Cl (stereo unspecified) | 6 | –
16 | CC(=O)N1CCCC1(Cc1ccccc1)C(=O)OCc1ccc(S(C)(=O)=O)cc1 (stereo unspecified) | > 100 | –
17 | O=C(c1ccccc1)N1CCCC1(Cc1ccccc1)C(=O)OCc1ccccc1 (stereo unspecified) | 4 | –
18 | CC(=O)N1CCCC1(Cc1ccccc1)C(=O)OCCc1ccccc1 (stereo unspecified) | 10 | –
19 | CC(=O)N1CCCC1(Cc1ccccc1)C(=O)O (stereo unspecified) | > 100 | –
20 | CC(=O)N1CCCC1(Cc1ccccc1)C(=O)OCc1ccccc1 (single isomer, unassigned; (+)) | 0.32 | inhibition (INH) [3]: 14%
21 | CC(=O)N1CCCC1(Cc1ccc(Cl)cc1)C(=O)OCc1ccccc1 (stereo unspecified) | 0.32 | –
22 | COC(=O)N1CCCC1(Cc1ccccc1)C(=O)OCc1ccccc1 (stereo unspecified) | 0.4 | –
23 | CC(=O)N1CCCC1(Cc1cccc(C(F)(F)F)c1)C(=O)OCc1ccccc1 (stereo unspecified) | 0.08 | –
24 | CC(=O)N1CCCC1(Cc1ccccc1)C(=O)NCc1ccccc1 (stereo unspecified) | 100 | –

Row | SMILES | IC50 [1] [µM] | also measured
25 | COc1ccc(CC2(C(=O)OCc3ccccc3)CCCN2C(C)=O)cc1C(F)(F)F (stereo unspecified) | 0.05 | –
26 | CC(=O)N1CCCC1(CC1CCCCC1)C(=O)OCc1ccccc1 (stereo unspecified) | 1 | inhibition at 100 µM [3]: 39%; solubility [5]: 3 µg/mL (≈ 8.73 µM); microsomal CLint [2]: 382 µL/min/mg
27 | NS(=O)(=O)c1cc(C(=O)O)c(NCc2ccco2)cc1Cl [FUROSEMIDE] | – | inhibition at 100 µM [3]: 100%
28 | CC(=O)N1CCCC1(Cc1ccc(S(C)(=O)=O)cc1)C(=O)OCc1ccccc1 (single isomer, unassigned; (-)) | 40 | –
29 | CC(=O)N1CCCC1(Cc1ccc(C#N)cc1)C(=O)OCc1ccccc1 (stereo unspecified) | 0.16 | inhibition at 100 µM [3]: 31%; hepatocyte CLint [4]: 31 µL/min/1e6 cells; solubility [5]: 20 µg/mL (≈ 55.2 µM); microsomal CLint [2]: 123 µL/min/mg
30 | CC(=O)N1CCCC1(Cc1ccccc1)C(=O)OCc1ccccc1 (racemic) | 0.79 | inhibition (INH) [3]: 44%; hepatocyte CLint [4]: 28 µL/min/1e6 cells; solubility [5]: 2 µg/mL (≈ 5.93 µM); microsomal CLint [2]: 385 µL/min/mg; half-life [6]: 2.4 h; clearance [7]: 3.66 L/h/kg; AUC [8]: 8.6 ng·h/mL; Cmax [9]: 0.0119 µg/mL; bioavailability [10]: 0.5%
31 | CCC(=O)N1CCCC1(Cc1ccccc1)C(=O)OCc1ccccc1 (stereo unspecified) | 1.2 | –
32 | CC(=O)N1CCCC1(Cc1cccc(S(C)(=O)=O)c1)C(=O)OCc1ccccc1 (stereo unspecified) | 0.25 | inhibition at 100 µM [3]: 25%; hepatocyte CLint [4]: 24 µL/min/1e6 cells; microsomal CLint [2]: 107 µL/min/mg
33 | O=C(C1CC1)N1CCCC1(Cc1ccccc1)C(=O)OCc1ccccc1 (stereo unspecified) | 0.32 | –
34 | CC(=O)N1CCCC1(Cc1ccc(S(C)(=O)=O)cc1)C(=O)OCc1ccccc1 (stereo in doubt; 13) | – | Activity [11]: inactive; Activity [12]: inactive; Activity [13]: inactive
35 | CC(=O)N1CCCC1(Cc1ccccc1)C(=O)OCc1ccc(Cl)cc1 (stereo unspecified) | 1.3 | –
36 | COC(=O)C1(Cc2ccccc2)CCCN1C(C)=O (stereo unspecified) | > 100 | –
37 | CC(=O)N1CCCC1(Cc1ccncc1)C(=O)OCc1ccccc1 (stereo unspecified) | 2 | –
38 | CCC1(C(=O)OCc2ccccc2)CCCN1C(C)=O (stereo unspecified) | 80 | –
39 | CC(=O)N1CCCC1(Cc1ccccc1)C(=O)OCc1cccc(Cl)c1 (stereo unspecified) | 2.5 | –
40 | CC(=O)N1CCCC1(Cc1cccc(C#N)c1)C(=O)OCc1ccccc1 (stereo unspecified) | 0.32 | –
41 | O=C(OCc1ccccc1)C1(Cc2ccccc2)CCCN1 (stereo unspecified) | > 100 | –
42 | CC(=O)N1CCCC1(Cc1ccc(S(C)(=O)=O)cc1)C(=O)OCc1ccccc1 (single isomer, unassigned; (+)) | 0.4 | –
43 | CC(=O)N1CCCC1(Cc1ccccc1)C(=O)OCC1CCCCC1 (stereo unspecified) | 63 | –
44 | CC(=O)N1CCCC1(Cc1ccccc1)C(=O)OC(C)c1ccccc1 (stereo unspecified) | 4 | –
45 | CCN1CCCC1(Cc1ccccc1)C(=O)OCc1ccccc1 (stereo unspecified) | > 100 | –
46 | CC(=O)N1CCCC1(Cc1ccccc1)C(=O)OCc1ccncc1 (stereo unspecified) | > 100 | –
47 | CC(=O)N1CCCC1(Cc1ccc(C(F)(F)F)cc1)C(=O)OCc1ccccc1 (stereo unspecified) | 0.63 | inhibition at 100 µM [3]: 53%; hepatocyte CLint [4]: 20 µL/min/1e6 cells; solubility [5]: 2 µg/mL (≈ 4.93 µM); microsomal CLint [2]: 128 µL/min/mg
